# Key:
# [1] = target: T1, Sterol O-acyltransferase 1 (Rattus norvegicus, UniProt O70536); assay: Concentration required for 50% inhibition of Acyl coenzyme A:cholesterol acyltransferase activity using microsomal ACAT assay
# T1 sequence (O70536 whole entry): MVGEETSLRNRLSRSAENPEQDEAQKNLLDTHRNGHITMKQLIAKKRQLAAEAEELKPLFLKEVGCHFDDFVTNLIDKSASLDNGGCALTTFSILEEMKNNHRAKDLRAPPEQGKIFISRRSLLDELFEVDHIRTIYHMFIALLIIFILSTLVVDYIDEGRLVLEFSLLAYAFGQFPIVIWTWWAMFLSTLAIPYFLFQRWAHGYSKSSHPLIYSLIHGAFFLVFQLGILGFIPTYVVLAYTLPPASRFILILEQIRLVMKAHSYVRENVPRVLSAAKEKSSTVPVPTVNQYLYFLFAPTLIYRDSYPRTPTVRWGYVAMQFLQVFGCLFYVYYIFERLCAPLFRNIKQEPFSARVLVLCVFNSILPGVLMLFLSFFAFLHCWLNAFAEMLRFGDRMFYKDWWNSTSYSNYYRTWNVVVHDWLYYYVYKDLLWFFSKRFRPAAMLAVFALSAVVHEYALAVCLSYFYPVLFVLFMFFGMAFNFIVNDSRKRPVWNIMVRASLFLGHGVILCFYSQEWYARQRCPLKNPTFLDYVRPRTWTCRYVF
# [2] = target: T2, Sterol O-acyltransferase 1 (Rattus norvegicus) (UniProt O70536); assay: Inhibition of Acyl coenzyme A:cholesterol acyltransferase in microsomal ACAT assay at 10 uM
# T2 sequence (whole entry): T1 sequence (O70536 whole entry)
# Procedure, shortened: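 Rat hepatic microsomes (12.5 μg protein) with 90 µM fatty-acid-free BSA in 0.1 M potassium phosphate, 2 mM DTT, pH 7.4. Compound added from DMSO stocks and preincubated 15 min at 37 °C. Reaction started with [³H]-oleoyl-CoA (10 μM final) and run 15 min at 37 °C. Aliquot spotted on silica TLC, developed, and radioactivity in the cholesteryl oleate band counted by scintillation.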
# [3] = tested on: Cricetinae gen. sp.; assay: Percent reduction in plasma cholesterol was evaluated by hamster cholesterol absorption assay at the particular dose of 50 (mg/kg/day); format: functional, Cricetulus griseus
# Procedure, shortened: (§1)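 Hamsters fed cholesterol for 1 week while dosed daily (mg/kg/day). Read-out was inhibition of the rise in plasma cholesterol, measured by a cholesterol oxidase kit method.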
# [4] = tested on: Cricetinae gen. sp.; assay: Percent reduction of hepatic cholesteryl esters was evaluated by hamster cholesterol absorption assay at the particular dose of 50 (mg/kg/day); format: functional, Cricetulus griseus
# Procedure, shortened: (§2)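 Hamsters fed cholesterol for 1 week while dosed daily (mg/kg/day). Liver was Folch-extracted and neutral lipids were analysed by HPLC, giving the reduction in hepatic cholesteryl ester rise as the absorption marker. ED50 was taken from dose-response curves.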
# [5] = tested on: Cricetinae gen. sp.; assay: Percent reduction in plasma cholesterol was evaluated by hamster cholesterol absorption assay at the particular dose of 50(mg/kg/day); format: functional, Cricetulus griseus; procedure, shortened: as §1
# [6] = tested on: Cricetinae gen. sp.; assay: Effective dose evaluated in hamster cholesterol absorption assay; format: functional; procedure, shortened: as §2
# [7] = tested on: Cricetinae gen. sp.; assay: Percent reduction in plasma cholesterol was evaluated by hamster cholesterol absorption assay at the particular dose of 10 (mg/kg/day); format: functional, Cricetulus griseus; procedure, shortened: as §1
# [8] = tested on: Cricetinae gen. sp.; assay: Percent reduction of hepatic cholesteryl esters was evaluated by hamster cholesterol absorption assay at the particular dose of 10 (mg/kg/day); format: functional, Cricetulus griseus; procedure, shortened: as §2
# [9] = tested on: Cricetinae gen. sp.; assay: Percent reduction in plasma cholesterol was evaluated by hamster cholesterol absorption assay at the particular dose of 100 (mg/kg/day); format: functional, Cricetulus griseus; procedure, shortened: as §1
# [10] = tested on: Cricetinae gen. sp.; assay: Percent reduction of hepatic cholesteryl esters was evaluated by hamster cholesterol absorption assay at the particular dose of 100 (mg/kg/day); format: functional, Cricetulus griseus; procedure, shortened: as §2
# [11] = Cricetinae gen. sp., read-out: ED50
inhibition ([2]; 10 uM) [%],Compound,Reduction [3] [%],Reduction [4] [%],Reduction [7] [%],Reduction [8] [%],also measured
84,COc1ccc(N2C(=O)[C@@](CCCc3ccccc3)(c3ccccc3)[C@H]2c2ccccc2)cc1,11,16,–,–,IC50 [1]: 6 µM
38,CC[C@]1(CCCc2ccccc2)CN(c2c(OC)cc(OC)cc2OC)C1=O,–,-29,–,–,Reduction [5]: 7%
–,COc1ccc([C@@H]2[C@@H](CCCc3ccccc3)C(=O)N2c2ccc(OC)cc2)cc1 (racemic) [SCH-48461],–,–,21,60,ED50 [6]: 7.1 mg/kg/day
–,COc1ccc([C@@H]2[C@@H](CCCc3ccccc3)C(=O)N2c2ccc(OC)cc2)cc1 [SCH-48461],10,0,43,93,ED50 [6]: 2.2 mg/kg/day
72,CCCCCCCCCCC(C)(C)C(=O)Nc1c(OC)cc(OC)cc1OC [CL-976],–,–,0,33,"ED50 [6, 11]: 16 mg/kg/day"
–,CC[C@]1(CCCc2ccccc2)CN(c2ccc(OC)cc2)C1=O,10,0,–,–,–
28,COc1ccc(N2C(=O)[C@@H](CCCc3ccccc3)[C@H]2c2ccccc2)cc1,–,0,–,–,Reduction [5]: 0%
42,CC[C@]1(CCCc2ccccc2)C(=O)N(c2c(OC)cc(OC)cc2OC)[C@@H]1c1ccccc1,0,0,–,–,–
33,CC[C@]1(CCCc2ccccc2)C(=O)N(c2ccc(OC)cc2)[C@@H]1c1ccccc1,12,29,–,–,–
–,COc1ccc(N2C(=O)[C@@](C(=O)Cc3ccccc3)(c3ccccc3)[C@H]2c2ccccc2)cc1,–,–,–,–,"inhibition ([2]; 25 uM, in the assay text read “at 25 uM” for “at 10 uM”): 83%; Reduction [9]: 10%; Reduction [10]: 26%"
61,COc1cc(OC)c(N2C(=O)[C@@H](CCCc3ccccc3)[C@H]2c2ccccc2)c(OC)c1,0,-20,–,–,–
–,COc1ccc([C@@H]2[C@H](CCCc3ccccc3)C(=O)N2c2ccc(OC)cc2)cc1,–,–,17,55,"ED50 [6, 11]: 11.5 mg/kg/day"
82,CC[C@@]1(CCCc2ccccc2)C(=O)N(c2c(OC)cc(OC)cc2OC)[C@@H]1c1ccccc1,0,31,–,–,–

# Source: ChEMBL document CHEMBL1127536, “2-Azetidinones as inhibitors of cholesterol absorption” (J Med Chem, 1994)
